Consider two molecules from ChEMBL document CHEMBL1949585, “Design, synthesis and evaluation of telomerase inhibitory, hTERT repressing, and anti-proliferation activities of symmetrical 1,8-disubstituted amidoanthraquinones” (Eur J Med Chem, 2012).

The test system of experiment [1] is RPMI-8226. The experiment in a line: Growth inhibition of human RPMI8226 cells at 10 uM relative to control. Format: functional. To be noted: read-out: GI. The gist of the method:
(§1)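 Run in the NCI 60-cell human tumour panel. Cells were exposed to 10 µM compound, and growth was given as a percentage of untreated control cells set to 100%.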

The next experiment deals with SN12C. The experiment in a line: Cytotoxicity against human SN12C cells assessed as cell growth at 10 uM relative to control. To be noted: read-out: Activity. Format: functional. The gist of the method: (§2)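 Single-concentration screen in the NCI 60 human tumour cell line panel covering nine cancer types. Values are the mean growth percentage of compound-treated cells, with untreated control cells set as 100%.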

Another experiment concerns K562. Put plainly: Cytotoxicity against human K562 cells assessed as cell growth at 10 uM relative to control. Type of experiment: functional. To be noted: read-out: Activity. Summed up:
as §2

In another experiment the test system is SF-268. Put plainly: Cytotoxicity against human SF268 cells assessed as cell growth at 10 uM relative to control. Format: functional. To be noted: read-out: Activity. Summed up:
as §2

Experiment [2] in a line: Inhibition of human TERT expression in H1299 cells at 100 uM after 24 hrs by secreted alkaline phosphatase reporter gene assay relative to control; values are per cent of control. The note with it: NCI-H1299. Background: In a reporter assay the amount or activity of a reporter protein is the signal.
The next experiment concerns OVCAR-3. Put plainly: Cytotoxicity against human OVCAR3 cells assessed as cell growth at 10 uM relative to control. Format: functional. The note with it: read-out: Activity. Summed up:
as §2

A further experiment concerns MDA-MB-231. The experiment in a line: Cytotoxicity against human MDA-MB-231 cells assessed as cell growth at 10 uM relative to control. Type of experiment: functional. The note with it: read-out: Activity. The gist of the method:
as §2

A further experiment relates to UACC-62. Put plainly: Cytotoxicity against human UACC62 cells assessed as cell growth at 10 uM relative to control. Type of experiment: functional. To be noted: read-out: Activity. The gist of the method:
as §1

Experiment [3] can be described thus: Inhibition of human TERT expression in H1299 cells at 1 uM after 24 hrs by secreted alkaline phosphatase reporter gene assay relative to control; values are per cent of control. The note with it: NCI-H1299.
In another experiment the test system is COLO 205. Put plainly: Cytotoxicity against human COLO205 cells assessed as cell growth at 10 uM relative to control. Format: functional. To be noted: read-out: Activity. The gist of the method:
as §2

The test system of another experiment is MCF7. The experiment in a line: Cytotoxicity against human MCF7 cells assessed as cell growth at 10 uM relative to control. Type of experiment: functional. To be noted: read-out: Activity. The gist of the method: as §2
In a further experiment the test system is NCI-H322M. Put plainly: Cytotoxicity against human NCI-H322M cells assessed as cell growth at 10 uM relative to control. Format: functional. The note with it: read-out: Activity. The gist of the method:
as §2

A further experiment concerns MOLT-4. The experiment in a line: Cytotoxicity against human MOLT4 cells assessed as cell growth at 10 uM relative to control. Format: functional. To be noted: read-out: Activity. Summed up:
as §2

The subject of experiment [4] is RPMI-8226. The experiment in a line: Cytotoxicity against human RPMI8226 cells assessed as cell growth at 10 uM relative to control. Type of experiment: functional. To be noted: read-out: Activity. The gist of the method: as §2
A further experiment deals with EKVX. Put plainly: Cytotoxicity against human EKVX cells assessed as cell growth at 10 uM relative to control. To be noted: read-out: Activity. Type of experiment: functional. The gist of the method:
as §2

The next experiment concerns SF-295. Put plainly: Cytotoxicity against human SF295 cells assessed as cell growth at 10 uM relative to control. Type of experiment: functional. To be noted: read-out: Activity. The gist of the method: as §2
For another experiment, the system named is HCT-116. The experiment in a line: Cytotoxicity against human HCT116 cells assessed as cell growth at 10 uM relative to control. Type of experiment: functional. The note with it: read-out: Activity. Summed up: as §2
Another experiment concerns SK-MEL-2. Put plainly: Cytotoxicity against human SK-MEL-2 cells assessed as cell growth at 10 uM relative to control. Type of experiment: functional. To be noted: read-out: Activity. The gist of the method:
as §2

The next experiment relates to CCRF-CEM. The experiment in a line: Cytotoxicity against human CCRF-CEM cells assessed as cell growth at 10 uM relative to control. Type of experiment: functional. The note with it: read-out: Activity. Summed up: as §2
The subject of another experiment is SR. Put plainly: Cytotoxicity against human SR cells assessed as cell growth at 10 uM relative to control. Type of experiment: functional. To be noted: read-out: Activity. The gist of the method: as §1

As to `COC(=O)CNCC(=O)Nc1cccc2c1C(=O)c1c(NC(=O)CNCC(=O)OC)cccc1C2=O`, the inhibition of growth at 10 µM in the experiment with RPMI-8226 [1] was found to be 31.4%. For the same molecule, the growth at 10 µM with SN12C is 90.4%; with K562 it was 97.1%; in the experiment with SF-268, 100%; in the experiment with OVCAR-3, 89.9%; in the experiment on MDA-MB-231, 90.2%; in the experiment with UACC-62, 90.3%. For the same molecule, the growth at 10 µM was 102% in the experiment with COLO 205; 89.5% with MCF7; 94.5% in the experiment with NCI-H322M; 83.8% in the experiment with MOLT-4; 37.4% in the experiment on RPMI-8226 [4]; 104% in the experiment with EKVX. In addition, the growth at 10 µM in the experiment with SF-295 was 97.2%; in the experiment on HCT-116, 96.4%; in the experiment with SK-MEL-2, 107%; in the experiment with CCRF-CEM it was 64.4%. Also, the level, % of control in [2] was 12%; in experiment [3], 111%.
For `CCN(CC)CC(=O)Nc1cccc2c1C(=O)c1c(NC(=O)CN(CC)CC)cccc1C2=O`, the growth at 10 µM with SN12C was determined as 92.1%; in the experiment on K562, 106%; in the experiment with SF-268, 138%; in the experiment with SR, 88.5%; in the experiment on OVCAR-3 it was 161%; in the experiment on MDA-MB-231 it was 91.2%. The growth at 10 µM was determined as 93.5% in the experiment with UACC-62; 114% in the experiment on COLO 205; 88.7% in the experiment on MCF7; 93.8% in the experiment on NCI-H322M; 91.2% in the experiment with MOLT-4; 68.5% in the experiment with RPMI-8226 [4]. The growth at 10 µM is 104% in the experiment on EKVX; 88.9% in the experiment with SF-295; 84.2% with HCT-116; 84% in the experiment on SK-MEL-2; 84.6% in the experiment on CCRF-CEM. Also, the values for the level, % of control in experiment [2] and in experiment [3] were 42% and 86%, respectively.
